Results as given in ChEMBL document CHEMBL5058577, “EUbOPEN Chemogenomics Library 2 (Multiplex)” (2022).

Tested on: Fibroblast
Assay: Multiplex assay against human fibroblast
Format: toxicity, cell-based
Outline: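 Compound was added to live cells that had been stained at seeding with Hoechst33342, BioTracker Green Microtubule Cytoskeleton Dye, MitoTracker Red and Annexin V Alexa Fluor 680, and imaging followed on a CQ1 microscope at 37°C and 5% CO2. CellPathfinder machine-learning gating divided cells into Hoechst high-intensity objects or normal cells, normal cells into healthy, pyknosed or fragmented nuclei, and pyknosed cells into mitotic or apoptotic. Tubulin, mitochondrial-mass and membrane-permeability phenotypes are per cents of healthy-nucleus cells.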

[1] = 12 h, 1 µM, compound concentration 1 uM, replicate 1
[2] = 12 h, 1 µM, compound concentration 1 uM, replicate 2
[3] = 12 h, 10 µM, compound concentration 10 uM, replicate 1
[4] = 12 h, 10 µM, compound concentration 10 uM, replicate 2
[5] = 24 h, 1 µM, compound concentration 1 uM, replicate 1
[6] = 24 h, 1 µM, compound concentration 1 uM, replicate 2
[7] = 24 h, 10 µM, compound concentration 10 uM, replicate 1
[8] = 24 h, 10 µM, compound concentration 10 uM, replicate 2
[9] = 48 h, 1 µM, compound concentration 1 uM, replicate 1
[10] = 48 h, 1 µM, compound concentration 1 uM, replicate 2
[11] = 48 h, 10 µM, compound concentration 10 uM, replicate 1
[12] = 48 h, 10 µM, compound concentration 10 uM, replicate 2

CC(C)(C)c1ccc(CSc2cnn(C(C)(C)C)c(=O)c2Cl)cc1 [PYRIDABEN]
Population Apoptotic (%) [1]: 46% | Population Fragmented Nuclei (%) [1]: 15% | Population Healthy Nuclei (%) [1]: 66% | Population Hoechst High Intensity Objects (%) [1]: 1% | Population Membrane Permeable-Phenotype (%) [1]: 3% | Population Mitochondria Different-Phenotype (%) [1]: 1% | Population Mitotic Cells (%) [1]: 53% | Population Normal (%) [1]: 98% | Population Pyknosed Nuclei (%) [1]: 17% | Population Tubulin-Different-Phenotype (%) [1]: 28% | Total Cell Count [1]: 148 | Population Apoptotic (%) [2]: 44% | Population Fragmented Nuclei (%) [2]: 27% | Population Healthy Nuclei (%) [2]: 47% | Population Hoechst High Intensity Objects (%) [2]: 4% | Population Membrane Permeable-Phenotype (%) [2]: 12% | Population Mitochondria Different-Phenotype (%) [2]: 7% | Population Mitotic Cells (%) [2]: 55% | Population Normal (%) [2]: 95% | Population Pyknosed Nuclei (%) [2]: 25% | Population Tubulin-Different-Phenotype (%) [2]: 57% | Total Cell Count [2]: 142 | Population Apoptotic (%) [3]: 25% | Population Fragmented Nuclei (%) [3]: 11% | Population Healthy Nuclei (%) [3]: 68% | Population Hoechst High Intensity Objects (%) [3]: 4% | Population Membrane Permeable-Phenotype (%) [3]: 2% | Population Mitochondria Different-Phenotype (%) [3]: 5% | Population Mitotic Cells (%) [3]: 74% | Population Normal (%) [3]: 95% | Population Pyknosed Nuclei (%) [3]: 20% | Population Tubulin-Different-Phenotype (%) [3]: 35% | Total Cell Count [3]: 139 | Population Apoptotic (%) [4]: 47% | Population Fragmented Nuclei (%) [4]: 25% | Population Healthy Nuclei (%) [4]: 49% | Population Hoechst High Intensity Objects (%) [4]: 1% | Population Membrane Permeable-Phenotype (%) [4]: 12% | Population Mitochondria Different-Phenotype (%) [4]: 4% | Population Mitotic Cells (%) [4]: 52% | Population Normal (%) [4]: 98% | Population Pyknosed Nuclei (%) [4]: 25% | Population Tubulin-Different-Phenotype (%) [4]: 54% | Total Cell Count [4]: 136 | Population Apoptotic (%) [5]: 35% | Population Fragmented Nuclei (%) [5]: 17% | Population Healthy Nuclei (%) [5]: 71% | Population Hoechst High Intensity Objects (%) [5]: 0% | Population Membrane Permeable-Phenotype (%) [5]: 0% | Population Mitochondria Different-Phenotype (%) [5]: 2% | Population Mitotic Cells (%) [5]: 64% | Population Normal (%) [5]: 99% | Population Pyknosed Nuclei (%) [5]: 11% | Population Tubulin-Different-Phenotype (%) [5]: 20% | Total Cell Count [5]: 148 | Population Apoptotic (%) [6]: 36% | Population Fragmented Nuclei (%) [6]: 30% | Population Healthy Nuclei (%) [6]: 48% | Population Hoechst High Intensity Objects (%) [6]: 4% | Population Membrane Permeable-Phenotype (%) [6]: 7% | Population Mitochondria Different-Phenotype (%) [6]: 8% | Population Mitotic Cells (%) [6]: 63% | Population Normal (%) [6]: 95% | Population Pyknosed Nuclei (%) [6]: 21% | Population Tubulin-Different-Phenotype (%) [6]: 50% | Population Apoptotic (%) [7]: 56% | Population Fragmented Nuclei (%) [7]: 13% | Population Healthy Nuclei (%) [7]: 62% | Population Hoechst High Intensity Objects (%) [7]: 2% | Population Membrane Permeable-Phenotype (%) [7]: 1% | Population Mitochondria Different-Phenotype (%) [7]: 7% | Population Mitotic Cells (%) [7]: 43% | Population Normal (%) [7]: 97% | Population Pyknosed Nuclei (%) [7]: 23% | Population Tubulin-Different-Phenotype (%) [7]: 40% | Total Cell Count [7]: 139 | Population Apoptotic (%) [8]: 54% | Population Fragmented Nuclei (%) [8]: 28% | Population Healthy Nuclei (%) [8]: 48% | Population Hoechst High Intensity Objects (%) [8]: 0% | Population Membrane Permeable-Phenotype (%) [8]: 9% | Population Mitochondria Different-Phenotype (%) [8]: 9% | Population Mitotic Cells (%) [8]: 45% | Population Normal (%) [8]: 99% | Population Pyknosed Nuclei (%) [8]: 22% | Population Tubulin-Different-Phenotype (%) [8]: 53% | Total Cell Count [8]: 136 | Population Apoptotic (%) [9]: 50% | Population Fragmented Nuclei (%) [9]: 27% | Population Healthy Nuclei (%) [9]: 62% | Population Hoechst High Intensity Objects (%) [9]: 1% | Population Membrane Permeable-Phenotype (%) [9]: 0% | Population Mitochondria Different-Phenotype (%) [9]: 4% | Population Mitotic Cells (%) [9]: 50% | Population Normal (%) [9]: 98% | Population Pyknosed Nuclei (%) [9]: 9% | Population Tubulin-Different-Phenotype (%) [9]: 28% | Total Cell Count [9]: 164 | Population Apoptotic (%) [10]: 45% | Population Fragmented Nuclei (%) [10]: 43% | Population Healthy Nuclei (%) [10]: 41% | Population Hoechst High Intensity Objects (%) [10]: 4% | Population Membrane Permeable-Phenotype (%) [10]: 6% | Population Mitochondria Different-Phenotype (%) [10]: 15% | Population Mitotic Cells (%) [10]: 54% | Population Normal (%) [10]: 95% | Population Pyknosed Nuclei (%) [10]: 15% | Population Tubulin-Different-Phenotype (%) [10]: 63% | Total Cell Count [10]: 153 | Population Apoptotic (%) [11]: 72% | Population Fragmented Nuclei (%) [11]: 19% | Population Healthy Nuclei (%) [11]: 62% | Population Hoechst High Intensity Objects (%) [11]: 4% | Population Membrane Permeable-Phenotype (%) [11]: 0% | Population Mitochondria Different-Phenotype (%) [11]: 8% | Population Mitotic Cells (%) [11]: 28% | Population Normal (%) [11]: 95% | Population Pyknosed Nuclei (%) [11]: 18% | Population Tubulin-Different-Phenotype (%) [11]: 49% | Total Cell Count [11]: 143 | Population Apoptotic (%) [12]: 63% | Population Fragmented Nuclei (%) [12]: 36% | Population Healthy Nuclei (%) [12]: 48% | Population Hoechst High Intensity Objects (%) [12]: 5% | Population Membrane Permeable-Phenotype (%) [12]: 8% | Population Mitochondria Different-Phenotype (%) [12]: 10% | Population Mitotic Cells (%) [12]: 36% | Population Normal (%) [12]: 94% | Population Pyknosed Nuclei (%) [12]: 15% | Population Tubulin-Different-Phenotype (%) [12]: 58% | Total Cell Count [12]: 131
